A short description of data set [1]: Antioxidant activity assessed as DPPH radical scavenging activity after 1 hr by […]. Format: functional. An outline of the steps: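 DPPH (0.2 mM) in ethanol mixed with sample, kept 1 h at room temperature, absorbance read at 517 nm. Scavenging % = [1−(Ac−Ab)/A0]×100, where Ab is the sample in ethanol without DPPH and A0 is the ethanol+DPPH control. EC50 reported; vitamin C used as reference antioxidant; mean ± SD, n = 3.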

Data set [2] deals with PC-12. Put plainly: Neuroprotection activity in rat PC12 cells assessed as reduction in 6-OHDA-induced cell damages at 2.5 uM preincubated for 3 hrs followed by H2O2 addition and measured after 24 hrs by MTT assay relative to control. Format: functional, cell-based. Particulars: in the assay text read “6-OHDA addition” for “H2O2 addition”. An outline of the steps:
(§1)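 PC12 cells plated at 2 × 10^5 cells mL−1 for 1 day, pretreated 3 h with compounds at 2.5, 5 or 10 µM, then 6-OHDA (final 250 µM) added for 24 h. Viability by MTT, absorbance 570 nm; untreated cells = 100%; mean ± SD, n = 3.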

Data set [3] relates to PC-12. Nature of the data set: Neuroprotection activity in rat PC12 cells assessed as reduction in 6-OHDA-induced cell damages at 10 uM preincubated for 3 hrs followed by H2O2 addition and measured after 24 hrs by MTT assay relative to control. Format: functional, cell-based. Particulars: in the assay text read “6-OHDA addition” for “H2O2 addition”. An outline of the steps:
as §1

Data set [4] can be described thus: Cytotoxicity against rat PC12 cells assessed as cell viability at 100 uM after 24 hrs by MTT assay. Format: cell-based, PC-12. The conditions noted are these: read-out: Activity. An outline of the steps: (§2)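 Cells kept in high-glucose DMEM with 10% FBS and 1% PS at 37 °C, 5% CO2. Plated 1 day, then compounds for 24 h; viability by MTT at 100 µM as ODtreated/ODcontrol × 100%, untreated = 100%. Mean ± SD, n = 3.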

The subject of data set [5] is PC-12. Put plainly: Neuroprotection against H2O2-induced cell death in rat PC12 cells assessed as increase in cell viability at 5 uM preincubated for 3 hrs followed by H2O2 addition and measured after 3 hrs by MTS assay relative to CAPE. Format: functional. An outline of the steps:
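PC12 cells plated at 2 × 10^5 cells/mL for 1 day, pretreated with compound (2.5, 5, 10 µM) for 3 h, then H2O2 added (final 400 µM) for 3 h. Viability read by MTS at 490 nm, untreated cells = 100%. Mean ± SD, n = 3.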

A short description of data set [6]: Cytotoxicity against […] BV2 cells assessed as cell viability at 100 uM after 24 hrs by MTT assay. Format: cell-based. Particulars: read-out: Activity. An outline of the steps:
as §2

Data set [7] relates to PC-12. Nature of the data set: Neuroprotection activity in rat PC12 cells assessed as reduction in H2O2-induced cell death preincubated for 3 hrs followed by H2O2 addition and measured after 3 hrs by MTS assay. Format: functional, cell-based. An outline of the steps:
(§3)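 PC12 cells plated at 2 × 10^5 cells mL−1 for 1 day, pretreated 3 h with compounds, then H2O2 (final 400 µM) for 3 h. Viability by MTS at 490 nm relative to untreated cells (100%); single-concentration tests at 2.5, 5, 10 µM and IC50 values; mean ± SD, n = 3.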

Data set [8] is described as follows: Cytotoxicity against […] BV2 cells assessed as cell viability at 0.625 to 40 uM after 24 hrs by MTS assay. Format: cell-based. The conditions noted are these: read-out: Activity. An outline of the steps: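 Viability of BV2 cells read by MTS under the NO-assay conditions: 3 h compound (0.625–40 µM) pretreatment followed by LPS 100 ng mL−1 for 24 h.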
Data set [9] is described as follows: Anti-neuroinflammatory activity in […] BV2 cells assessed as reduction in LPS-induced NO production preincubated for 3 hrs followed by LPS stimulation for 24 hrs by Griess assay. The conditions noted are these: BV-2. Format: functional, cell-based. In outline: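 BV2 microglia seeded 3 × 10^5 cells mL−1 for 1 day; compounds in medium added for 3 h, then LPS (final 100 ng mL−1) for a further 24 h. Supernatant mixed with Griess reagent, absorbance at 540 nm. Inhibition % from NO release of LPS-only, unstimulated and compound+LPS wells; IC50 reported; mean ± SD, n = 3.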

Data set [10] relates to PC-12. Put plainly: Neuroprotection against H2O2-induced cell death in rat PC12 cells assessed as decrease in early apoptotic cells at 10 uM preincubated for 3 hrs followed by H2O2 addition and measured 3 hrs by Annexin V-FITC/propidium iodide staining based fluorescence microscopic method. Format: functional. An outline of the steps:
(§4)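 PC12 cells (1.5 × 10^5 cells mL−1, 35 mm dishes) plated 1 day, pretreated 3 h at 2.5 or 10 µM, then exposed to H2O2 (final 400 µM) for 3 h. Washed with ice-cold PBS, stained with Annexin V-FITC and PI in binding buffer for 5 min at 25 °C in the dark, and counted by fluorescence microscopy as early (AV+) or late (AV+PI+) apoptotic cells.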

The nature of data set [11]: Inhibition of soybean 15-LOX using arachidonic acid or linoleic acid as substrate incubated for 10 mins by colorimetric lipoxygenase inhibitor screening assay kit method. Set-up: species or system Glycine max. An outline of the steps:
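Soybean 15-LOX in a colorimetric kit: enzyme plus compound (1.25–100 µM, in assay buffer), reaction started with arachidonic or linoleic acid substrate, shaken at least 10 min. Chromogen added to stop and develop, absorbance at 490–500 nm; IC50 determined, mean ± SD, n = 3.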

Data set [12] deals with PC-12. Put plainly: Neuroprotection against H2O2-induced cell death in rat PC12 cells assessed as decrease in apoptotic cells at 2.5 uM preincubated for 3 hrs followed by H2O2 addition and measured 3 hrs by Annexin V-FITC/propidium iodide staining based fluorescence microscopic method. Format: functional. An outline of the steps: as §4
Data set [13] relates to PC-12. Put plainly: Neuroprotection against H2O2-induced cell death in rat PC12 cells assessed as decrease in late apoptotic cells at 10 uM preincubated for 3 hrs followed by H2O2 addition and measured 3 hrs by Annexin V-FITC/propidium iodide staining based fluorescence microscopic method. Format: functional. In outline:
as §4

The test system of data set [14] is PC-12. Put plainly: Neuroprotection against H2O2-induced cell death in rat PC12 cells assessed as increase in cell viability at 2.5 to 5 uM preincubated for 3 hrs followed by H2O2 addition and measured after 3 hrs by MTS assay. Format: functional, cell-based. An outline of the steps:
as §3

The nature of data set [15]: Potency index, ratio of IC50 for (E)-4-(2-((3-phenylpropyl)sulfonyl)vinyl)benzene-1,2-diol to IC50 for test compound for anti-neuroinflammatory activity in […] BV2 cells. Format: functional.
A short description of data set [16]: Potency index, ratio of IC50 for CAPE to IC50 for test compound for anti-neuroinflammatory activity in […] BV2 cells. Format: functional.

Active and inactive are the calls of the source. No cut-off for these calls is given here. Where only a bound is given, the exact number is not on record here.

Ten molecules from ChEMBL document CHEMBL4346690, “Structure-activity relationship studies of (E)-3,4-dihydroxystyryl alkyl sulfones as novel neuroprotective agents based on improved antioxidant, anti-inflammatory activities and BBB permeability” (Eur J Med Chem, 2019) can be followed below.

For `O=S(=O)(/C=C/c1ccc(O)c(O)c1)CC1CCCCC1`, the EC50 in data set [1] worked out at 7.5 µM. Besides, the outcome with PC-12 [2] and in the data set with PC-12 [3] was Active. In addition, the viability at 24 h, 100 µM in data set [4] is 87%; in data set [6] it was 74.7%. In the data set with PC-12 [5], the Activity amounted to 30%. Besides, the IC50 with PC-12 [7] was 1.85 µM; in data set [9], 6.7 µM. In addition, the viability at 24 h, up to 40 µM in data set [8] was greater than 90%.
Turning to `O=S(=O)(/C=C/c1ccc(O)c(O)c1)CCCC1CCCCC1`, the half-maximal effective concentration (EC50) in [1] was 7.9 µM. In addition, the outcome with PC-12 [2] and in the data set on PC-12 [3] was Active. Moreover, the viability at 24 h, 100 µM in data set [4] was 91.3%; in data set [6], 77.7%. In the data set on PC-12 [5], the Activity is listed as 30%. Moreover, the IC50 in the data set on PC-12 [7] amounted to 1 µM; in data set [9], 9.2 µM. Also, the viability at 24 h, up to 40 µM in [8] is greater than 90%.
For the molecule `C=CCCCCCCS(=O)(=O)/C=C/c1ccc(O)c(O)c1`, in data set [1], the EC50 was 6.4 µM. Moreover, the outcome in the data set with PC-12 [2] and with PC-12 [3] was Active. Besides, the viability at 24 h, 100 µM in data set [4] was determined as 66.9%; in data set [6], 73.4%. The Activity with PC-12 [5] is 30%. Further, the results for the IC50 (in the data set with PC-12 [7]; in data set [9]) were 1.35 µM and 8.7 µM, respectively. The viability at 24 h, up to 40 µM in data set [8] was greater than 90%.
As to `C=CCCCCCS(=O)(=O)/C=C/c1ccc(O)c(O)c1`, in data set [1], the EC50 came out at 7.1 µM. The outcome in the data set with PC-12 [2] and with PC-12 [3] was Active. Further, the viability at 24 h, 100 µM in data set [4] stood at 67.5%; in data set [6], 58.9%. Further, in the data set with PC-12 [5], the Activity is 30%. In addition, the figures for the IC50 (in the data set with PC-12 [7]; in [9]) were 1.62 µM and 11.2 µM, respectively. The viability at 24 h, up to 40 µM in data set [8] was greater than 90%.
Turning to `C=CCCCCCCCS(=O)(=O)/C=C/c1ccc(O)c(O)c1`, the EC50 in [1] amounted to 6.9 µM. The outcome with PC-12 [2] and with PC-12 [3] was Active. Also, the viability at 24 h, 100 µM in data set [4] worked out at 74.7%; in data set [6], 71.9%. The Activity in the data set on PC-12 [5] was determined as 30%. Also, the IC50 in the data set on PC-12 [7] stood at 1.9 µM; in [9] it was 8.3 µM. For the same molecule, the viability at 24 h, up to 40 µM in data set [8] was greater than 90%.
With `O=S(=O)(/C=C/c1ccc(O)c(O)c1)CCCc1ccccc1`, the outcome in the data set on PC-12 [10], in the data set on PC-12 [3], in the data set on PC-12 [12] and with PC-12 [13] was Active. The EC50 in data set [1] was 11.5 µM. In addition, the IC50 in [11] is 140 µM; in the data set on PC-12 [7], 1.86 µM; in [9] it was 13.4 µM. Moreover, the viability at 24 h, 100 µM came to 86.1% in [4] and 72% in data set [6]. In [8], the viability at 24 h, up to 40 µM is greater than 90%.
Consider `CCCCCS(=O)(=O)/C=C/c1ccc(O)c(O)c1`, for which, in data set [1], the EC50 came out at 8.1 µM. Also, the result with PC-12 [2] and with PC-12 [3] was Active. For the same molecule, the viability at 24 h, 100 µM in data set [4] is 57.4%; in data set [6], 70.1%. Moreover, the Activity in the data set with PC-12 [5] is 30%. Besides, the IC50 in the data set on PC-12 [7] was determined as 1.83 µM; in [9] it was 3.3 µM. Also, the viability at 24 h, up to 40 µM in data set [8] was greater than 90%.
As for `O=S(=O)(/C=C/c1ccc(O)c(O)c1)CCCC1CCCC1`, the result in the data set with PC-12 [10], with PC-12 [2], in the data set on PC-12 [3], with PC-12 [12], in the data set with PC-12 [14] and with PC-12 [13] was Active. In addition, the EC50 in [1] was 6.3 µM. Moreover, the values for the IC50 (in data set [11]; with PC-12 [7]; in data set [9]) were 103 µM, 1.28 µM and 1.6 µM, respectively. Further, the viability at 24 h, 100 µM in [4] was determined as 70.5%; in [6] it was 72.4%. In the data set on PC-12 [5], the Activity turned out to be 30%. In addition, the “Ratio IC50” value in data set [15] is listed as 8; in data set [16], 4. For the same molecule, the viability at 24 h, up to 40 µM in data set [8] is greater than 90%.
As to `CCCCCCS(=O)(=O)/C=C/c1ccc(O)c(O)c1`, the concentration for a half-maximal effect (EC50) in data set [1] was 7.3 µM. In addition, the result with PC-12 [2] and with PC-12 [3] was Active. Also, the viability at 24 h, 100 µM in [4] amounted to 63.7%; in [6], 56.2%. Further, in the data set with PC-12 [5], the Activity is 30%. Also, the figures for the IC50 (in the data set with PC-12 [7]; in [9]) were 1.3 µM and 3.8 µM, respectively. Also, in [8], the viability at 24 h, up to 40 µM was greater than 90%.
As for `CC(Cc1ccc(O)c(O)c1)C(C)Cc1ccc(O)c(O)c1` (stereo unspecified) [NORDIHYDROGUAIARETIC ACID], in data set [11], half-maximal inhibition (IC50) required 2.1 µM.
